# How the values were obtained:
# [1] = molecular target: Substance-P receptor (Cavia porcellus) (UniProt P30547); assay: Antagonist activity at NK1 receptor in guinea pig ileum assessed as inhibition of substance P-induced muscle contraction; assay type: functional, tissue-based
# Mu-type opioid receptor [2] = molecular target: Mu-type opioid receptor (Cavia porcellus, UniProt P97266); assay: Agonist activity at mu opioid receptor in guinea pig ileum assessed as inhibition of electrically-stimulated muscle contraction; assay type: functional, tissue-based
# [3] = molecular target: T1, Delta-type opioid receptor (Homo sapiens, UniProt P41143); assay: Agonist activity at human opioid delta receptor expressed in mouse HN9.10 cells assessed as [35S]GTPgammaS binding; assay type: functional, cell-based
# Method in brief: (§1)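 [35S]GTPγS binding on membranes of HN9.10 cells stably expressing human DOR or rat MOR, about 1 pmol receptor/mg membrane protein. logEC50 from non-linear regression of at least two independent experiments in duplicate; EC50 is the antilog. Emax given as percent stimulation.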
# Substance-P receptor [4] = molecular target: Substance-P receptor (Rattus norvegicus, UniProt P14600); assay: Displacement of [3H]substance P from rat NK1 receptor expressed in CHO cells; assay type: cell-based
# [5] = molecular target: T1, Delta-type opioid receptor; assay: Agonist activity at human opioid delta receptor expressed in mouse HN9.10 cells assessed as [35S]GTPgammaS binding relative to control; assay type: functional, cell-based; method in brief: as §1
# [6] = molecular target: Delta-type opioid receptor (Mus musculus, UniProt P32300); assay: Agonist activity at delta opioid receptor in mouse vas deferens assessed as inhibition of electrically-stimulated muscle contraction; assay type: functional, tissue-based
# [7] = molecular target: T1, Delta-type opioid receptor; assay: Displacement of [3H]DPDPE from human delta opioid receptor expressed in mouse HN9.10 cells; assay type: cell-based
# Substance-P receptor [8] = molecular target: Substance-P receptor (Homo sapiens, UniProt P25103); assay: Displacement of [3H]substance P from human NK1 receptor expressed in CHO cells; assay type: cell-based
# Mu-type opioid receptor [9] = molecular target: T2, Mu-type opioid receptor (Rattus norvegicus, UniProt P33535); assay: Displacement of [3H]DAMGO from rat mu opioid receptor expressed in mouse HN9.10 cells; assay type: cell-based
# Mu-type opioid receptor [10] = molecular target: T2, Mu-type opioid receptor; assay: Agonist activity at rat mu opioid receptor expressed in mouse HN9.10 cells assessed as [35S]GTPgammaS binding; assay type: functional, cell-based
# [11] = molecular target: Mu-type opioid receptor (Rattus norvegicus) (UniProt P33535); assay: Agonist activity at rat mu opioid receptor expressed in mouse HN9.10 cells assessed as [35S]GTPgammaS binding relative to control; assay type: functional, cell-based; method in brief: as §1
# Rattus norvegicus = assay: Antinociceptive activity in Sprague-Dawley rat assessed as time required to maximum activity on reduction in infrared heat-induced paw withdrawal latency at 10 ug administered intrathecally; assay type: functional
# Method in brief: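 Male Sprague-Dawley rats (200-225 g) fitted with a lumbar intrathecal catheter under ketamine/xylazine and given 5-7 days recovery. Dose of 10 μg in 5 μL i.t., followed by air bubble and saline flush. Radiant heat applied to left hind paw after 20 min acclimation, with 33.0 s cutoff. Baseline taken 30 min before dosing; […], mean ± SEM.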
# Plasma = assay: Metabolic stability in rat plasma after up to 6 hrs; assay type: ADME, cell-free
# Method in brief: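 DMSO stock diluted 1000-fold into rat plasma, giving 50 μg/mL final, and incubated at 37 °C. Aliquots taken at 1, 2, 4 and 6 h, proteins precipitated with acetonitrile, and remaining parent measured by HPLC. Three independent experiments, mean ± SD; half-life calculated.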
# T1 sequence (P41143 whole entry): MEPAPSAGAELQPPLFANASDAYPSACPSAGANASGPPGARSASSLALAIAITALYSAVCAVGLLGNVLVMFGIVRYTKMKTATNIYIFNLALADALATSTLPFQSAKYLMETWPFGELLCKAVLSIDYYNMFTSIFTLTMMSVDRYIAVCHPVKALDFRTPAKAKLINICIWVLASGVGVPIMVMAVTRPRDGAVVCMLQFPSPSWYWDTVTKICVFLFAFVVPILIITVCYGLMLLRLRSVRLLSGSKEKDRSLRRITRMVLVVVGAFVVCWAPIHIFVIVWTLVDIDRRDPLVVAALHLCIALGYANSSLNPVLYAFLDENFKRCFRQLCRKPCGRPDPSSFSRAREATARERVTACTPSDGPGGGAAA
# Substance-P receptor (Rattus norvegicus, UniProt P14600), sequence (P14600 whole entry): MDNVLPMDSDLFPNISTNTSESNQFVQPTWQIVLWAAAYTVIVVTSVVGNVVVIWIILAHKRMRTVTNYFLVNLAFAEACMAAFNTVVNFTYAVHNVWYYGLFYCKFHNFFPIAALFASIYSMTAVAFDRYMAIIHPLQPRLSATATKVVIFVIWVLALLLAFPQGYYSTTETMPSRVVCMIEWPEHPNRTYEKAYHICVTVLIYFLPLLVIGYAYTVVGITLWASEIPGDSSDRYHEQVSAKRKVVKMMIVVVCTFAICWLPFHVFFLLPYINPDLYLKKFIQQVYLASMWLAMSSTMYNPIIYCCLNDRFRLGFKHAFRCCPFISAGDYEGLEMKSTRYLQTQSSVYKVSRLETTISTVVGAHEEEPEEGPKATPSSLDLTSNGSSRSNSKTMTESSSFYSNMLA
# T2 sequence (P33535 whole entry): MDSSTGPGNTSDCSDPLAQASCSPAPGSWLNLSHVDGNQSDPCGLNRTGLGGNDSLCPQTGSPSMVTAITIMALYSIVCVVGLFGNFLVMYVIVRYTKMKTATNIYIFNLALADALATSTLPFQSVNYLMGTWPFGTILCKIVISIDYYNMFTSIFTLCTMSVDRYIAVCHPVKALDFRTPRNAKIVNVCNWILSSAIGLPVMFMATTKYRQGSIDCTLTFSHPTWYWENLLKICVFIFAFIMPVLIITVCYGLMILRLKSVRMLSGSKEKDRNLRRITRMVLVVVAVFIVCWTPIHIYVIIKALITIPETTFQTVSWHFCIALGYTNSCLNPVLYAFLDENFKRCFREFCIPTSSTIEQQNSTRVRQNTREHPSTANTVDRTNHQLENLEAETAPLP
# Delta-type opioid receptor (Mus musculus, UniProt P32300), sequence (P32300 whole entry): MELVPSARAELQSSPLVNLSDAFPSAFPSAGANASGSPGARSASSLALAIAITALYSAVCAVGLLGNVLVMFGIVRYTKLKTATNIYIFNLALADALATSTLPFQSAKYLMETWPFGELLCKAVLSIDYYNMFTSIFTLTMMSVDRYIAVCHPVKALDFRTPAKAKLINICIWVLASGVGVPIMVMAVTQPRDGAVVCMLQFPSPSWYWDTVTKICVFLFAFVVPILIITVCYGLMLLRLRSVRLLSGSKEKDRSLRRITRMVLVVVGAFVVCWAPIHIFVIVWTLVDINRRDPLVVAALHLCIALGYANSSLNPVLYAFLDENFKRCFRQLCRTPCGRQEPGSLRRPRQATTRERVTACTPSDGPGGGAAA
# Substance-P receptor (Cavia porcellus), sequence (P30547 whole entry): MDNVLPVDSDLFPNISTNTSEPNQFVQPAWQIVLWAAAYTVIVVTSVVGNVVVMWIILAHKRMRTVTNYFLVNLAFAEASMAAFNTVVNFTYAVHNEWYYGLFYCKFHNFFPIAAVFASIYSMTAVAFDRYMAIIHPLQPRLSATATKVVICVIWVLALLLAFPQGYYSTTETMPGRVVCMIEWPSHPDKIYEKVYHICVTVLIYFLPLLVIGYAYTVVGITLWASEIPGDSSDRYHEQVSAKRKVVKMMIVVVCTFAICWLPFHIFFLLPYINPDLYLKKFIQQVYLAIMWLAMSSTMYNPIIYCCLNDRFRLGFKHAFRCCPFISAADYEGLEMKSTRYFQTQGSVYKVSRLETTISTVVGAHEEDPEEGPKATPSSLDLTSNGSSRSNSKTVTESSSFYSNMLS
# Mu-type opioid receptor (Cavia porcellus, UniProt P97266), sequence (P97266 whole entry): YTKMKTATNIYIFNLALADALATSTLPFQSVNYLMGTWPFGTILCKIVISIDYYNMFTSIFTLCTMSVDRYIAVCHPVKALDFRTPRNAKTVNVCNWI
# Substance-P receptor (Homo sapiens, UniProt P25103), sequence (P25103 whole entry): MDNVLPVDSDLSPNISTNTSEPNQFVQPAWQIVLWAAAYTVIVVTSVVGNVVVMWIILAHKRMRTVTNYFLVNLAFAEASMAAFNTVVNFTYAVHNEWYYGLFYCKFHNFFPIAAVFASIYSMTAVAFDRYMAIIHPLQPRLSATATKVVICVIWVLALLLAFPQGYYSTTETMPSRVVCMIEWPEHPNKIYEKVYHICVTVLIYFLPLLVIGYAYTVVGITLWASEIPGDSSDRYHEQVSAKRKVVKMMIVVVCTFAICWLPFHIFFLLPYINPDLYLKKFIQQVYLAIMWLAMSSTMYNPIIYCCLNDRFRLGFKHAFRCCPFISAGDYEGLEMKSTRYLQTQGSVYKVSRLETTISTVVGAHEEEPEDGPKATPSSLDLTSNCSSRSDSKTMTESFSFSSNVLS
# Mu-type opioid receptor (Rattus norvegicus), sequence (P33535 whole entry): as the sequence (P33535 whole entry) above
SMILES,Ke [1],IC50 (Mu-type opioid receptor [2]),EC50 ([3]; read-out: EC50),EC50 ([3]; read-out: pEC50 (converted)),IC50 (Substance-P receptor [4]),Emax [5],IC50 [6],IC50 [7],IC50 (Substance-P receptor [8]),IC50 (Mu-type opioid receptor [9]),EC50 (Mu-type opioid receptor [10]; read-out: EC50),Ki (Substance-P receptor [4]),Ki (Substance-P receptor [8]),Emax [11],Time (Rattus norvegicus),Ki [7],EC50 (Mu-type opioid receptor [10]; read-out: pEC50 (converted)),Stability (Plasma)
CCCC[C@H](NC(=O)[C@H](Cc1ccccc1)NC(=O)CNC(=O)[C@@H](C)NC(=O)[C@@H](N)Cc1c(C)cc(O)cc1C)C(=O)N1CCC[C@H]1C(=O)N[C@@H](CC(C)C)C(=O)N[C@@H](Cc1c[nH]c2ccccc12)C(=O)N(C)Cc1cc(C(F)(F)F)cc(C(F)(F)F)c1,6.1 nM,110 nM,2.3 nM,7.08 nM,30.9 nM,49%,14 nM,0.977 nM,0.468 nM,3.31 nM,8 nM,,,,,,,
CCCC[C@H](NC(=O)[C@H](Cc1ccccc1)NC(=O)CNC(=O)[C@@H](C)NC(=O)[C@@H](N)Cc1c(C)cc(O)cc1C)C(=O)N1CCC[C@H]1C(=O)N[C@@H](CC(C)C)C(=O)N[C@@H](Cc1c[nH]c2ccccc12)C(=O)NCc1cc(C(F)(F)F)cc(C(F)(F)F)c1,13 nM,,,0.126 nM,,,,24 nM,0.166 nM,,,,,,,,,
CCCC[C@H](NC(=O)[C@H](Cc1ccccc1)NC(=O)CNC(=O)[C@@H](C)NC(=O)[C@@H](N)Cc1c(C)cc(O)cc1C)C(=O)N1CCC[C@H]1C(=O)N[C@@H](CC(C)C)C(=O)N[C@@H](Cc1c[nH]c2ccccc12)C(=O)NCc1cccc(C(F)(F)F)c1,14 nM,22 nM,0.2 nM,0.437 nM,389 nM,50%,8.7 nM,8.51 nM,2.19 nM,,,140 nM,1 nM,17%,,,,
CN1CC[C@]23c4c5ccc(O)c4O[C@H]2[C@@H](O)C=C[C@H]3[C@H]1C5 [MORPHINE],,,,,,,,,,,,,,,20 min,,,
CCCC[C@H](NC(=O)[C@H](Cc1ccccc1)NC(=O)CNC(=O)[C@@H](C)NC(=O)[C@@H](N)Cc1c(C)cc(O)cc1C)C(=O)N1CCC[C@H]1C(=O)N[C@@H](CC(C)C)C(=O)N[C@@H](Cc1c[nH]c2ccccc12)C(=O)NCc1ccc(OC)c(OC)c1,24 nM,23 nM,0.6 nM,,891 nM,42%,8.8 nM,0.316 nM,2 nM,0.631 nM,0.72 nM,320 nM,0.95 nM,48%,,0.15 nM,0.955 nM,
CSCC[C@H](NC(=O)[C@H](Cc1ccccc1)NC(=O)CNC(=O)[C@@H](C)NC(=O)[C@@H](N)Cc1c(C)cc(O)cc1C)C(=O)N1CCC[C@H]1C(=O)N[C@@H](CC(C)C)C(=O)N[C@@H](Cc1c[nH]c2ccccc12)C(=O)NCc1cc(C(F)(F)F)cc(C(F)(F)F)c1,7.5 nM,,,,5.13 nM,,,0.38 nM,0.0182 nM,4.27 nM,,,,,,,,Stable
CSCC[C@H](NC(=O)[C@H](Cc1ccccc1)NC(=O)CNC(=O)[C@@H](C)NC(=O)[C@@H](N)Cc1ccc(O)cc1)C(=O)N1CCC[C@H]1C(=O)N[C@@H](CC(C)C)C(=O)N[C@@H](Cc1c[nH]c2ccccc12)C(=O)NCc1cc(C(F)(F)F)cc(C(F)(F)F)c1,,,,,,,,,,,,,,,15 min,,,

# Source: ChEMBL document CHEMBL1765015, “Discovery of a potent and efficacious peptide derivative for δ/μ opioid agonist/neurokinin 1 antagonist activity with a 2',6'-dimethyl-L-tyrosine: in vitro, in vivo, and NMR-based structural studies” (J Med Chem, 2011)
